Source: publication PMC4716659 (European journal of medicinal chemistry, 2015)
In brackets after ≈: the same amount, converted by molar mass. Entries after “also recorded” stand apart in the source; their conditions may differ.

Tests used:
[1] = tested on: S. aureus ATCC 43300 (MRSA); assay: MBC, plating onto TSA; format: cell-based, Staphylococcus aureus; conditions: Staphylococcus aureus, ATCC43300|MRSA
[2] = tested on: S. aureus USA500 (MRSA); assay: MBC, plating onto TSA; format: cell-based, Staphylococcus aureus; conditions: Staphylococcus aureus, MRSA|USA500
[3] = tested on: S. aureus NRS37 (VISA); assay: MBC, plating onto TSA; format: cell-based, Staphylococcus aureus; conditions: Staphylococcus aureus, NRS37|VISA
[4] = tested on: S. aureus VRS5 (VRSA); assay: MBC, plating onto TSA; format: cell-based, Staphylococcus aureus; conditions: Staphylococcus aureus, VRSA
[5] = tested on: S. aureus NRS37 (VISA); assay: MIC, broth microdilution; format: cell-based, Staphylococcus aureus; conditions: Staphylococcus aureus, NRS37|VISA
[6] = tested on: S. aureus USA300 (MRSA); assay: MBC, plating onto TSA; format: cell-based, Staphylococcus aureus; conditions: Staphylococcus aureus, MRSA|USA300
[7] = tested on: three VRSA strains; assay: MIC against VRSA strains; format: cell-based; conditions: Staphylococcus aureus
[8] = tested on: S. aureus USA 400 (MRSA); assay: MIC, broth microdilution; format: cell-based, Staphylococcus aureus; conditions: Staphylococcus aureus, MRSA|USA400
[9] = tested on: S. aureus NRS119 (MRSA); assay: MIC, broth microdilution; format: cell-based, Staphylococcus aureus; conditions: Staphylococcus aureus, MRSA|NRS119
[10] = tested on: S. aureus NRS194 (MRSA); assay: MBC, plating onto TSA; format: cell-based, Staphylococcus aureus; conditions: Staphylococcus aureus, MRSA|NRS194
[11] = tested on: S. aureus NRS194 (MRSA); assay: MIC, broth microdilution; format: cell-based, Staphylococcus aureus; conditions: Staphylococcus aureus, MRSA|NRS194
[12] = tested on: S. aureus VRS5 (VRSA); assay: MIC, broth microdilution; format: cell-based, Staphylococcus aureus; conditions: Staphylococcus aureus, VRSA
[13] = tested on: S. aureus USA300 (MRSA); assay: MIC, broth microdilution; format: cell-based, Staphylococcus aureus; conditions: Staphylococcus aureus, MRSA|USA300
[14] = tested on: S. aureus VRS4 (VRSA); assay: MIC, broth microdilution; format: cell-based, Staphylococcus aureus; conditions: Staphylococcus aureus, VRSA
[15] = tested on: S. aureus NRS1 (VISA); assay: MIC, broth microdilution; format: cell-based, Staphylococcus aureus; conditions: Staphylococcus aureus, NRS1|VISA
[16] = tested on: S. aureus VRS1 (VRSA); assay: MBC, plating onto TSA; format: cell-based, Staphylococcus aureus; conditions: Staphylococcus aureus, VRSA
[17] = tested on: S. aureus NRS19 (VISA); assay: MBC, plating onto TSA; format: cell-based, Staphylococcus aureus; conditions: Staphylococcus aureus, NRS19|VISA
[18] = tested on: S. aureus NRS1 (VISA); assay: MBC, plating onto TSA; format: cell-based, Staphylococcus aureus; conditions: Staphylococcus aureus, NRS1|VISA
[19] = tested on: S. aureus USA 400 (MRSA); assay: MBC, plating onto TSA; format: cell-based, Staphylococcus aureus; conditions: Staphylococcus aureus, MRSA|USA400
[20] = tested on: methicillin-resistant Staphylococcus aureus (MRSA) ATCC 43300; assay: MIC, broth microdilution; format: cell-based; conditions: Staphylococcus aureus, ATCC43300|MRSA
[21] = tested on: human embryonic kidney (HEK293) cell line; assay: In vitro cytotoxicity, MTS assay; conditions: 40 μg/mL
[22] = tested on: S. aureus NRS19 (VISA); assay: MIC, broth microdilution; format: cell-based, Staphylococcus aureus; conditions: Staphylococcus aureus, NRS19|VISA
[23] = tested on: S. aureus VRS4 (VRSA); assay: MBC, plating onto TSA; format: cell-based, Staphylococcus aureus; conditions: Staphylococcus aureus, VRSA
[24] = tested on: S. aureus NRS107 (MRSA); assay: MIC, broth microdilution; format: cell-based, Staphylococcus aureus; conditions: Staphylococcus aureus, MRSA|NRS107
[25] = tested on: S. aureus NRS119 (MRSA); assay: MBC, plating onto TSA; format: cell-based, Staphylococcus aureus; conditions: Staphylococcus aureus, MRSA|NRS119
[26] = tested on: S. aureus VRS1 (VRSA); assay: MIC, broth microdilution; format: cell-based, Staphylococcus aureus; conditions: Staphylococcus aureus, VRSA
[27] = tested on: S. aureus NRS107 (MRSA); assay: MBC, plating onto TSA; format: cell-based, Staphylococcus aureus; conditions: Staphylococcus aureus, MRSA|NRS107
[28] = tested on: S. aureus USA500 (MRSA); assay: MIC, broth microdilution; format: cell-based, Staphylococcus aureus; conditions: Staphylococcus aureus, MRSA|USA500
[29] = tested on: two VISA isolates; assay: MIC against VISA isolates; format: cell-based; conditions: Staphylococcus aureus
[30] = tested on: MRSA USA300; assay: Time-kill analysis; format: cell-based, Staphylococcus aureus; conditions: MRSA USA300, 3 × MIC, 37 °C
In short: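 Late-log-phase cells diluted to ~1 × 10^8 CFU/mL in MHB and exposed to test compound or vancomycin in triplicate at 37 °C. 20 μL samples taken at 0, 2, 4, 6, 8, 10, 12 and 24 h, serially diluted in PBS, and plated on TSA. Plates incubated 18–20 h at 37 °C, then viable CFU/mL counted. Data given as mean ± standard deviation.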

[31] = human, microsomes, pH 7.4

Row | SMILES | MBC [1] [µg/mL] | MBC [2] [µg/mL] | MBC [3] [µg/mL] | MBC [4] [µg/mL] | MIC [5] [µg/mL] | MBC [6] [µg/mL] | MIC [8] [µg/mL] | MIC [9] [µg/mL] | MBC [10] [µg/mL] | MIC [11] [µg/mL] | MIC [12] [µg/mL] | MIC [13] [µg/mL] | MIC [14] [µg/mL] | MIC [15] [µg/mL] | MBC [16] [µg/mL] | MBC [17] [µg/mL] | MBC [18] [µg/mL] | MBC [19] [µg/mL] | MIC [22] [µg/mL] | MBC [23] [µg/mL] | further results
1 | [H]/N=C(\N)NN=C(C)c1sc(-c2ccc(-c3ccc(C(F)(F)F)cc3)cc2)nc1C [22c, (E)-2-(1-(4-Methyl-2-(4′-(trifluoromethyl)-[1,1′-biphenyl]-4-yl)thiazol-5-yl)ethylidene)hydrazinecarboximidamide] | 3.3 (≈ 7.9 µM) | 3.3 (≈ 7.9 µM) | 3.3 (≈ 7.9 µM) | 6.7 (≈ 16 µM) | 3.3 (≈ 7.9 µM) | 6.7 (≈ 16 µM) | 6.7 (≈ 16 µM) | 6.7 (≈ 16 µM) | 13.3 (≈ 31.9 µM) | 6.7 (≈ 16 µM) | 6.7 (≈ 16 µM) | 6.7 (≈ 16 µM) | 6.7 (≈ 16 µM) | 3.3 (≈ 7.9 µM) | 6.7 (≈ 16 µM) | 3.3 (≈ 7.9 µM) | 3.3 (≈ 7.9 µM) | 13.3 (≈ 31.9 µM) | 3.3 (≈ 7.9 µM) | 6.7 (≈ 16 µM) | MIC [7]: 6.7 µg/mL (≈ 16 µM); MIC ([20]; MRSA ATCC 43300): 3.3 µg/mL (≈ 7.9 µM); toxicity to mammalian cells (MTS assay) [21]: toxic; MIC [24]: 3.3 µg/mL (≈ 7.9 µM); MBC [25]: 6.7 µg/mL (≈ 16 µM); MIC [26]: 6.7 µg/mL (≈ 16 µM); MBC [27]: 6.7 µg/mL (≈ 16 µM); MIC [28]: 3.3 µg/mL (≈ 7.9 µM)
2 | CN[C@H](CC(C)C)C(=O)N[C@H]1C(=O)N[C@@H](CC(N)=O)C(=O)N[C@H]2C(=O)N[C@H]3C(=O)N[C@H](C(=O)N[C@H](C(=O)O)c4cc(O)cc(O)c4-c4cc3ccc4O)[C@H](O)c3ccc(c(Cl)c3)Oc3cc2cc(c3O[C@@H]2O[C@H](CO)[C@@H](O)[C@H](O)[C@H]2O[C@H]2C[C@](C)(N)[C@H](O)[C@H](C)O2)Oc2ccc(cc2Cl)[C@H]1O [Vancomycin, reference compound] | 0.7 (≈ 0.483 µM) | 0.7 (≈ 0.483 µM) | 3 (≈ 2.07 µM) | > 190 | 3 (≈ 2.07 µM) | 0.7 (≈ 0.483 µM) | 0.7 (≈ 0.483 µM) | < 1.5 | 0.7 (≈ 0.483 µM) | 0.7 (≈ 0.483 µM) | > 190 | 0.7 (≈ 0.483 µM) | > 190 | 3 (≈ 2.07 µM) | > 190 | < 1.5 | 3 (≈ 2.07 µM) | 0.7 (≈ 0.483 µM) | < 1.5 | > 190 | MIC [29]: 3 µg/mL (≈ 2.07 µM); MIC [7]: > 190 µg/mL; MIC [20]: 0.7 µg/mL (≈ 0.483 µM); MIC [24]: < 1.5 µg/mL; time to completely eradicate MRSA growth [30]: 24 h; MBC [25]: < 1.5 µg/mL; MIC [26]: > 190 µg/mL; MBC [27]: < 1.5 µg/mL; MIC [28]: 0.7 µg/mL (≈ 0.483 µM)
3 | CC(=O)CC(c1ccccc1)c1c(O)c2ccccc2oc1=O (stereo not shown) [Warfarin] |  |  |  |  |  |  |  |  |  |  |  |  |  |  |  |  |  |  |  |  | NADPH-dependent CLint [31]: 0.0 µL/min/mg; NADPH-free CLint [31]: 0.0 µL/min/mg
4 | [H]/N=C(\N)NN=C(C)c1sc(-c2ccc(-c3cccc4ccccc34)cc2)nc1C [compound 25, (E)-2-(1-(4-Methyl-2-(4-(naphthalen-1-yl)phenyl)thiazol-5-yl)ethylidene)hydrazinecarboximidamide] | 1.6 (≈ 4 µM) | 3.2 (≈ 8.01 µM) | 1.6 (≈ 4 µM) | 3.2 (≈ 8.01 µM) | 1.6 (≈ 4 µM) | 1.6 (≈ 4 µM) | 1.6 (≈ 4 µM) | 1.6 (≈ 4 µM) | 1.6 (≈ 4 µM) | 1.6 (≈ 4 µM) | 3.2 (≈ 8.01 µM) | 1.6 (≈ 4 µM) | 3.2 (≈ 8.01 µM) | 1.6 (≈ 4 µM) | 3.2 (≈ 8.01 µM) | 1.6 (≈ 4 µM) | 1.6 (≈ 4 µM) | 1.6 (≈ 4 µM) | 1.6 (≈ 4 µM) | 3.2 (≈ 8.01 µM) | MIC [29]: 1.6 µg/mL (≈ 4 µM); MIC ([20]; MRSA ATCC 43300): 1.6 µg/mL (≈ 4 µM); toxicity to mammalian cells (MTS assay) [21]: not toxic; also recorded: improved toxicity profile; MIC [24]: 1.6 µg/mL (≈ 4 µM); time to completely eradicate MRSA growth [30]: 10 h; MBC [25]: 1.6 µg/mL (≈ 4 µM); MIC [26]: 3.2 µg/mL (≈ 8.01 µM); MBC [27]: 1.6 µg/mL (≈ 4 µM); MIC [28]: 1.6 µg/mL (≈ 4 µM)
